For assay [1], the target named is Growth hormone secretagogue receptor type 1 (Homo sapiens) (UniProt Q92847). As to the kind of experiment: Agonist activity at human ghrelin receptor ([…]) assessed as myo-[2-3H]inositol phosphate accumulation measured after 75 mins by scintillation proximity assay. Format: functional.
Assay [2] concerns the target Motilin receptor (Homo sapiens) (UniProt O43193). Description: Agonist activity at human motilin receptor (412 residues) assessed as myo-[2-3H]inositol phosphate accumulation in presence of 10 uM Zn2+ measured after 75 mins by scintillation proximity assay. In kind it is functional.
Assay [3] concerns the target T1, G-protein coupled receptor 39 (Homo sapiens, UniProt O43194).
T1 sequence (O43194 whole entry): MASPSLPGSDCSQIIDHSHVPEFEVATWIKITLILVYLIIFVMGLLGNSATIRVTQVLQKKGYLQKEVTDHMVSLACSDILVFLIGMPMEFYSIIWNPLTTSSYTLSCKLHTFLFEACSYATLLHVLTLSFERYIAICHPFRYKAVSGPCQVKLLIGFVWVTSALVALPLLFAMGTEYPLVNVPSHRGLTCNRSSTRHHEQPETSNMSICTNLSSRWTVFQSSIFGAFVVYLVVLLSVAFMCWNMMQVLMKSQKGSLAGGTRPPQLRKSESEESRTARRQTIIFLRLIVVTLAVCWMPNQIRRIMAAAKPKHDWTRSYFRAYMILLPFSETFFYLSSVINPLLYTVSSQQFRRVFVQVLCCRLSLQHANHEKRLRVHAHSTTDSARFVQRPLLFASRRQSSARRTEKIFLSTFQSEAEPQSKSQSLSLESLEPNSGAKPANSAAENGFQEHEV
As to the kind of experiment: (§1) Agonist activity at human GPR39 expressed in HEK293 cells co-expressing Galphaq assessed as myo-[2-3H]inositol phosphate accumulation in presence of 10 uM Zn2+ measured after 75 mins by scintillation proximity assay. Format: functional, cell-based.

In assay [4] the target is T2, G-protein coupled receptor 39 (Homo sapiens) (UniProt O43194).
T2 sequence (whole entry): T1 sequence (O43194 whole entry)
Description: Agonist activity at GPR39 (unknown origin) expressed in COS7 cells co-expressing Galphas assessed as increase in intracellular cAMP level measured after 30 mins by chemiluminescence assay. Format: functional, cell-based.

Assay [5] has as its target T3, G-protein coupled receptor 39 (Mus musculus) (UniProt Q5U431).
T3 sequence (whole entry): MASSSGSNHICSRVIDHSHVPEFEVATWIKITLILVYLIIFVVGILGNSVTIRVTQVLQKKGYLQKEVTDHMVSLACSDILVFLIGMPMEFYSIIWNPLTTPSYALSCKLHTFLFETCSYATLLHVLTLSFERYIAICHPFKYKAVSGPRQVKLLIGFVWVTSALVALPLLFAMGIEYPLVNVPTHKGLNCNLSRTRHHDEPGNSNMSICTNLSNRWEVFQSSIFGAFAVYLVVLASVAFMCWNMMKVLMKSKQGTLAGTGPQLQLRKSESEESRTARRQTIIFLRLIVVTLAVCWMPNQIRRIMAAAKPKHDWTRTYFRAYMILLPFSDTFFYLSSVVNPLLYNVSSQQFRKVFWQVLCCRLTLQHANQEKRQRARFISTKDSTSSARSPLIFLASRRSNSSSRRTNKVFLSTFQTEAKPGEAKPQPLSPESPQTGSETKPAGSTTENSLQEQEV
As to the kind of experiment: Agonist activity at GPR39 in primary gastric mucosal cells isolated from C57BL/6 mouse assessed as inhibition of basal ghrelin secretion at 1 uM in presence of 10 uM of Zn2+ measured after 4 hrs by ELISA relative to basal level.

Assay [6] deals with T3, G-protein coupled receptor 39 (Mus musculus). Description: Agonist activity at GPR39 in primary gastric mucosal cells isolated from C57BL/6 mouse assessed as myo-[2-3H]inositol phosphate accumulation in presence of 10 uM Zn2+ measured after 75 mins by scintillation proximity assay. In kind it is functional. The essentials: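 Primary murine gastric mucosal cell cultures stimulated with ligand plus 10 μM Zn2+; inositol phosphate turnover read out as for the transfected-cell IP accumulation assay.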

Assay [7] deals with Growth hormone secretagogue receptor type 1 (Homo sapiens) (UniProt Q92847). Description: Agonist activity at human ghrelin receptor ([…]) assessed as myo-[2-3H]inositol phosphate accumulation in presence of 10 uM Zn2+ measured after 75 mins by scintillation proximity assay. In kind it is functional.
The target in assay [8] is T3, G-protein coupled receptor 39 (Mus musculus). As to the kind of experiment: Agonist activity at GPR39 in primary gastric mucosal cells isolated from C57BL/6 mouse assessed as inhibition of isoproterenol-induced ghrelin secretion at 1 uM in presence of 10 uM of Zn2+ and somatostatin receptor antagonist BIM-23627 measured after 4 hrs by ELISA. The gist of the method:
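Primary gastric mucosal cell cultures from mice, incubated the day after preparation with ligands at 1 μM with 10 μM Zn2+ (with or without a somatostatin receptor antagonist) in triplicate for 4 h. Acyl-ghrelin in supernatant measured by ELISA, expressed as percent of medium-alone cells; n=5–7; unpaired t-test with Welch's correction versus vehicle.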

Assay [9] addresses T4, C-C chemokine receptor type 1 (Homo sapiens) (UniProt P32246).
T4 sequence (whole entry): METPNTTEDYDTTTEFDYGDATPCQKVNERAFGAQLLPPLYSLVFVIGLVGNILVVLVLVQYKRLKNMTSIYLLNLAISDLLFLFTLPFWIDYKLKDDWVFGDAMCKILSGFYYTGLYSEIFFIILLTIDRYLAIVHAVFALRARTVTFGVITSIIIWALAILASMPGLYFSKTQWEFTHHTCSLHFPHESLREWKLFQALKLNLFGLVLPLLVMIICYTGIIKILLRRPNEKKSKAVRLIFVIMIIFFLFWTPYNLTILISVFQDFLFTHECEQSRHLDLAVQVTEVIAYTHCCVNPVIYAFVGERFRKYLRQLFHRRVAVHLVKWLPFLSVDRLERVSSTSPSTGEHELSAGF
Description: Agonist activity at full length human CCR1 assessed as myo-[2-3H]inositol phosphate accumulation measured after 75 mins by scintillation proximity assay. In kind it is functional.

In assay [10] the target is Motilin receptor (Homo sapiens) (UniProt O43193). As to the kind of experiment: Agonist activity at human motilin receptor (412 residues) assessed as myo-[2-3H]inositol phosphate accumulation measured after 75 mins by scintillation proximity assay. In kind it is functional.
Chain of Motilin receptor (Homo sapiens) (O43193 whole entry): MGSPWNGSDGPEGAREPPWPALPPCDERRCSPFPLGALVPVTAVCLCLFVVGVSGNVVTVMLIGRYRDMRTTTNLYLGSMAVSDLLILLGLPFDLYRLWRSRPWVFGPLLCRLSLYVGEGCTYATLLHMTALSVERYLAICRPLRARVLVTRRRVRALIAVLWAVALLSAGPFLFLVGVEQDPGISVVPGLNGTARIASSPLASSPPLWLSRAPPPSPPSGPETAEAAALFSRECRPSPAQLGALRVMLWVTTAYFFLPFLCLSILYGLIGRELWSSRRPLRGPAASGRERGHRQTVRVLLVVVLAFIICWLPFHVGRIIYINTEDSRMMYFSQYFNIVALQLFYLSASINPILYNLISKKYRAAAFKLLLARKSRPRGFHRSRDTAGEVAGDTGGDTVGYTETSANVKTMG
The nature of assay [11]: Increase in CGRP-induced somatostatin release in primary gastric mucosal cells isolated from GPR39 deficient C57BL/6 mouse at 1 uM in presence of 10 uM of Zn2+ measured after 4 hrs by radioimmunoassay relative to control. In kind it is functional, Primary gastric mucosal cell. Particulars: in the assay text read “C57BL/6 mouse” for “GPR39 deficient C57BL/6 mouse”.
The target of assay [12] is Neuromedin-U receptor 2 (Homo sapiens) (UniProt Q9GZQ4). As to the kind of experiment: Agonist activity at human NMU2 receptor assessed as myo-[2-3H]inositol phosphate accumulation in presence of 10 uM Zn2+ measured after 75 mins by scintillation proximity assay. In kind it is functional.
Chain of Neuromedin-U receptor 2 (Homo sapiens) (Q9GZQ4 whole entry): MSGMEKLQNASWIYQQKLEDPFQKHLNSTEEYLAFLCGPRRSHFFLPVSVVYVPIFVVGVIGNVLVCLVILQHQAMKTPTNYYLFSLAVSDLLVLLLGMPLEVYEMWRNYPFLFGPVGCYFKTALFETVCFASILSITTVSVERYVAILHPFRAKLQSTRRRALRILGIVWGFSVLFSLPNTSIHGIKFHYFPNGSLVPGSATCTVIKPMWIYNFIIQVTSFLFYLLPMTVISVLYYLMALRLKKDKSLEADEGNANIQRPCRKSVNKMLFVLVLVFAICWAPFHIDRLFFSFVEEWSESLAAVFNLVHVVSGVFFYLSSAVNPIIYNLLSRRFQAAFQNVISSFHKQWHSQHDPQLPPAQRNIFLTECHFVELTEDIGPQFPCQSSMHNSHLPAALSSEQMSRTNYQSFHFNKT
Assay [13] deals with T4, C-C chemokine receptor type 1 (Homo sapiens). Description: Agonist activity at full length human CCR1 assessed as myo-[2-3H]inositol phosphate accumulation in presence of 10 uM Zn2+ measured after 75 mins by scintillation proximity assay. Format: functional.
The target of assay [14] is T5, G-protein coupled receptor 39 (Mus musculus, UniProt Q5U431).
T5 sequence (Q5U431 whole entry): T3 sequence (whole entry)
Description: Agonist activity at mouse GPR39 expressed in HEK293 cells co-expressing Galphaq assessed as myo-[2-3H]inositol phosphate accumulation in presence of 10 uM Zn2+ measured after 75 mins by scintillation proximity assay. Format: functional, cell-based.

The target in assay [15] is T2, G-protein coupled receptor 39 (Homo sapiens). Description: (§2) Agonist activity at GPR39 (unknown origin) expressed in COS7 cells co-expressing Galphas assessed as increase in intracellular cAMP level in presence of 3 uM Zn2+ measured after 30 mins by chemiluminescence assay. Format: functional, cell-based.
In assay [16] the target is T1, G-protein coupled receptor 39. The description is as §2. In kind it is functional, cell-based.
In assay [17] the target is C-C chemokine receptor type 5 (Macaca mulatta) (UniProt P61813). Description: Agonist activity at full length monkey CCR5 assessed as myo-[2-3H]inositol phosphate accumulation in presence of 10 uM Zn2+ measured after 75 mins by scintillation proximity assay. Format: functional.
The subject of assay [18] is Primary gastric mucosal cell. Description: Induction of CGRP-induced somatostatin release in primary gastric mucosal cells isolated from GPR39 deficient C57BL/6 mouse at 1 uM in presence of 10 uM of Zn2+ measured after 4 hrs by radioimmunoassay. Format: functional, cell-based. The gist of the method:
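Primary gastric mucosal cells from GPR39-KO mice, day after preparation, exposed to ligands (1 μM, 10 μM Zn2+) in triplicate for 4 h; supernatant somatostatin measured by in-house RIA and expressed as percent of medium-alone secretion; 10 nM CGRP used as a comparator stimulus; n=2.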

Assay [19] addresses C-C chemokine receptor type 5 (Macaca mulatta) (UniProt P61813). Description: Agonist activity at full length rhesus monkey CCR5 assessed as myo-[2-3H]inositol phosphate accumulation measured after 75 mins by scintillation proximity assay. In kind it is functional.
The target in assay [20] is T1, G-protein coupled receptor 39. As to the kind of experiment: (§3) Agonist activity at human GPR39 expressed in HEK293 cells co-expressing Galphaq assessed as myo-[2-3H]inositol phosphate accumulation measured after 75 mins by scintillation proximity assay. Format: functional, cell-based.
The target in assay [21] is Neuromedin-U receptor 2 (Homo sapiens) (UniProt Q9GZQ4). Description: Agonist activity at human NMU2 receptor assessed as myo-[2-3H]inositol phosphate accumulation measured after 75 mins by scintillation proximity assay. In kind it is functional.
For assay [22], the target named is T2, G-protein coupled receptor 39 (Homo sapiens). Described as §1. Format: functional, cell-based.
For assay [23] the target is unchanged. As to the kind of experiment: Agonist activity at human GPR39 expressed in HEK293 cells co-expressing Galphaq assessed as myo-[2-3H]inositol phosphate accumulation in presence of 10 uM Zn2+ measured after 75 mins by scintillation proximity assay relative to zinc. Format: functional, cell-based.
Assay [24] has the same target. As to the kind of experiment: Agonist activity at human GPR39 expressed in HEK293 cells co-expressing Galphaq assessed as myo-[2-3H]inositol phosphate accumulation in presence of 100 nM Zn2+ measured after 75 mins by scintillation proximity assay. Format: functional, cell-based.
For assay [25] the target is unchanged. Description: Agonist activity at human GPR39 expressed in HEK293 cells co-expressing Galphaq assessed as myo-[2-3H]inositol phosphate accumulation in presence of 1 uM Zn2+ measured after 75 mins by scintillation proximity assay. Format: functional, cell-based.
The target is the same in assay [26]. Described as §3. Format: functional, cell-based.

Calls of active or inactive are those of the source. The rule behind the calls is not given here.

The values that follow come from ChEMBL document CHEMBL3994609, “Model-Based Discovery of Synthetic Agonists for the Zn2+-Sensing G-Protein-Coupled Receptor 39 (GPR39) Reveals Novel Biological Functions” (J Med Chem, 2017).

Chain of Growth hormone secretagogue receptor type 1 (Homo sapiens) (Q92847 whole entry): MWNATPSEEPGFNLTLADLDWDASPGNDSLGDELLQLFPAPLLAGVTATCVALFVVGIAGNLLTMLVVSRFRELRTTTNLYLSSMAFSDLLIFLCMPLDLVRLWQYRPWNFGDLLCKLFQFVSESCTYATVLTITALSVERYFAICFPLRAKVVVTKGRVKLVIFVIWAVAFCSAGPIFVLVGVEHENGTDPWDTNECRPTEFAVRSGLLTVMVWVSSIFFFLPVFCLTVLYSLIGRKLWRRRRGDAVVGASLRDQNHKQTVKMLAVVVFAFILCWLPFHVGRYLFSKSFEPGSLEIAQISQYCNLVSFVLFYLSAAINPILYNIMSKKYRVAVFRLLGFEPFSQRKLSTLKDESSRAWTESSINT

On to `Cc1nn(-c2ncnc3nc[nH]c23)c2c1C(OCc1cc(F)cc3c1OCOC3)CC(=O)N2` (centres undefined), for which the result in [1], in assay [2], in assay [4], in assay [7], in assay [9] and in assay [10] was inactive. For the same molecule, the result in [12], in [13], in assay [17], in assay [18], in assay [19] and in assay [21] was inactive. The concentration for a half-maximal effect (EC50) amounted to 1.5 nM in [3], 2.6 nM in assay [14], 12 nM in assay [16] and 30 nM in assay [20]. Also, in assay [5], the inhibition is 61%. Also, the values for the Activity result in assay [6], in assay [11] and in [15] were “Dose-dependent effect”, 82% and “Dose-dependent effect”, respectively. For the same molecule, in assay [8], the inhibition result is “inactive”.
With `Cc1cc(C)nc(-n2nc(C)c3c2NC(=O)CC3c2ccc(COc3cccc(Cl)c3)cc2)n1` (centres undefined), the outcome in assay [22] was Active. Also, the EC50 in [20] turned out to be 3000 nM. Also, the fold change (FC) in assay [23] came to 2.
For the molecule `O=C1/C(=C/NCCCO)C(c2ccccc2)=NN1c1nc2ccccc2s1`, the outcome in [24] and in assay [26] was inactive. Also, the EC50 in assay [3] was determined as 200 nM. Also, in [25], the Activity entry is “Dose-dependent effect”. In assay [23], the fold change (FC) was 2.
